Laboratory results from paper PMC5598146 (Toxicology Reports, 2015).

How the values were obtained:
[1] = Excretion in urine and feces of rats; format: in vivo, Sprague-Dawley rats; details: 10 mg/kg oral
[2] = test system: S. typhimurium strains TA98 and TA100; test: Abbreviated Ames; format: cell-based; details: plate incorporation, up to 5000 μg/plate, ±S9
Procedure, shortened: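 Salmonella TA98 and TA100 plate-incorporation assay per OECD 471, run with and without rat liver S9. Test compound and its decarboxylated impurity were tested at concentrations up to and including 5000 µg/plate, with vehicle and positive controls. Revertant colony counts were compared with vehicle control, and bacterial toxicity was recorded.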

[3] = test system: S. typhimurium strains TA98, TA100, TA1535, TA1537 and E. coli strain WP2 uvrA; test: Bacterial reverse mutation test; format: cell-based, Escherichia coli; details: 51-5000 ug/plate, plate incorporation and pre-incubation, ±S9
Sprague-Dawley rats = test: 90-Day subchronic toxicity study; format: in vivo, rat; details: 90 days
Procedure, shortened: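 Male and female Crl:CD(SD) rats, 20/sex/group, fed 0 (basal diet), 30, 60 or 100 mg/kg/day in the diet for 90 days. […] End-points: functional observation battery, motor activity, body weight gain, food consumption, hematology, clinical chemistry, urinalysis, organ weights, necropsy, and histopathology of at least 53 tissues (control and high dose only).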

[4] = test system: bred female Crl:CD(SD) rats; test: Definitive developmental toxicity study; format: in vivo, rat
Procedure, shortened: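 Bred female Crl:CD(SD) rats, 25/group, dosed once daily by oral gavage at 0, 250, 500 or 1000 mg/kg/day from gestation Days 6 through 20. Laparohysterectomy on gestation Day 21. Uteri, placentae and ovaries were examined; viable and dead fetuses, early and late resorptions, implantations and corpora lutea were counted; gravid uterine weight, net body weight and fetal weights were recorded.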

Cc1nc2cccc(OCC(C)(C)C(=O)NC(C)C)c2c(N)c1C(=O)O [S9632, 4-amino-5-(3-(isopropylamino)-2,2-dimethyl-3-oxopropoxy)-2-methylquinoline-3-carboxylic acid]
Oxidative metabolites (M + 16) in fecal samples [1]: not detectable
Oxidative metabolites (M + 16) in urine [1]: trace amounts
Mutagenicity, result [2]: not mutagenic
Reverse mutation (in vitro), result [3]: Negative
Findings (Sprague-Dawley rats; 30, 60, 100 mg/kg/day food ad-mix): No test-article related findings
NOEL (Sprague-Dawley rats; food ad-mix, male and female rats, highest dose tested): 100 mg/kg/day
Corpora Lutea, Mean ([4]; 250 mg/kg/d): 16.3
Corpora Lutea, Total ([4]; 250 mg/kg/d): 407
Dead fetuses, Mean ([4]; 250 mg/kg/d): 0
Dead fetuses, Total ([4]; 250 mg/kg/d): 0
Fetal Wt., Mean ([4]; 250 mg/kg/d): 5.5 g
Fetuses Sex F, Mean ([4]; 250 mg/kg/d): 6.8
Fetuses Sex F, Total ([4]; 250 mg/kg/d): 169
Fetuses Sex M, Mean ([4]; 250 mg/kg/d): 7.6
Fetuses Sex M, Total ([4]; 250 mg/kg/d): 189
Implant. sites, Mean ([4]; 250 mg/kg/d): 15.3
Implant. sites, Total ([4]; 250 mg/kg/d): 382
Post-implant. loss, Mean ([4]; 250 mg/kg/d): 1.0
Post-implant. loss, Total ([4]; 250 mg/kg/d): 24
Pre-implant. loss, Mean ([4]; 250 mg/kg/d): 1.0
Pre-implant. loss, Total ([4]; 250 mg/kg/d): 25
Resorptions Early, Mean ([4]; 250 mg/kg/d): 1.0
Resorptions Early, Total ([4]; 250 mg/kg/d): 24
Resorptions Late, Mean ([4]; 250 mg/kg/d): 0
Resorptions Late, Total ([4]; 250 mg/kg/d): 0
Viable fetuses, Mean ([4]; 250 mg/kg/d): 14.3
Viable fetuses, Total ([4]; 250 mg/kg/d): 358
Malformations, fetuses (litters) ([4]; 250 mg/kg/day): 1(1)
Corpora Lutea, Mean ([4]; 500 mg/kg/d): 16.8
Corpora Lutea, Total ([4]; 500 mg/kg/d): 421
Dead fetuses, Mean ([4]; 500 mg/kg/d): 0
Dead fetuses, Total ([4]; 500 mg/kg/d): 0
Fetal Wt., Mean ([4]; 500 mg/kg/d): 5.4 g
Fetuses Sex F, Mean ([4]; 500 mg/kg/d): 7.4
Fetuses Sex F, Total ([4]; 500 mg/kg/d): 184
Fetuses Sex M, Mean ([4]; 500 mg/kg/d): 7.1
Fetuses Sex M, Total ([4]; 500 mg/kg/d): 177
Implant. sites, Mean ([4]; 500 mg/kg/d): 15.3
Implant. sites, Total ([4]; 500 mg/kg/d): 383
Post-implant. loss, Mean ([4]; 500 mg/kg/d): 0.9
Post-implant. loss, Total ([4]; 500 mg/kg/d): 22
Pre-implant. loss, Mean ([4]; 500 mg/kg/d): 1.5
Pre-implant. loss, Total ([4]; 500 mg/kg/d): 38
Resorptions Early, Mean ([4]; 500 mg/kg/d): 0.5
Resorptions Early, Total ([4]; 500 mg/kg/d): 12
Resorptions Late, Mean ([4]; 500 mg/kg/d): 0.4
Resorptions Late, Total ([4]; 500 mg/kg/d): 10
Viable fetuses, Mean ([4]; 500 mg/kg/d): 14.4
Viable fetuses, Total ([4]; 500 mg/kg/d): 361
Malformations, fetuses (litters) ([4]; 500 mg/kg/day): 1(1)
Corpora Lutea, Mean ([4]; 1000 mg/kg/d): 16.5
Corpora Lutea, Total ([4]; 1000 mg/kg/d): 413
Dead fetuses, Mean ([4]; 1000 mg/kg/d): 0
Dead fetuses, Total ([4]; 1000 mg/kg/d): 0
Fetal Wt., Mean ([4]; 1000 mg/kg/d): 5.6 g
Fetuses Sex F, Mean ([4]; 1000 mg/kg/d): 7.8
Fetuses Sex F, Total ([4]; 1000 mg/kg/d): 194
Fetuses Sex M, Mean ([4]; 1000 mg/kg/d): 7.2
Fetuses Sex M, Total ([4]; 1000 mg/kg/d): 181
Implant. sites, Mean ([4]; 1000 mg/kg/d): 15.7
Implant. sites, Total ([4]; 1000 mg/kg/d): 393
Post-implant. loss, Mean ([4]; 1000 mg/kg/d): 0.7
Post-implant. loss, Total ([4]; 1000 mg/kg/d): 18
Pre-implant. loss, Mean ([4]; 1000 mg/kg/d): 0.80
Pre-implant. loss, Total ([4]; 1000 mg/kg/d): 20
Resorptions Early, Mean ([4]; 1000 mg/kg/d): 0.7
Resorptions Early, Total ([4]; 1000 mg/kg/d): 18
Resorptions Late, Mean ([4]; 1000 mg/kg/d): 0
Resorptions Late, Total ([4]; 1000 mg/kg/d): 0
Viable fetuses, Mean ([4]; 1000 mg/kg/d): 15.0
Viable fetuses, Total ([4]; 1000 mg/kg/d): 375
Malformations, fetuses (litters) ([4]; 1000 mg/kg/day): 3(3)
